Measurements of several laboratories.
HDAC7: Histone deacetylase 7 (HDAC7, Homo sapiens, UniProt Q8WUI4)
CSNK1A1: Casein kinase I isoform alpha (CSNK1A1, Homo sapiens, UniProt P48729)
PLA2G6: 85/88 kDa calcium-independent phospholipase A2 (PLA2G6, Homo sapiens, UniProt O60733)
HDAC10: Polyamine deacetylase HDAC10 (HDAC10, Homo sapiens, UniProt Q969S8)
SLC22A12: Solute carrier family 22 member 12 (SLC22A12, Homo sapiens, UniProt Q96S37)

SMILES | target | assay | setting | IC50
Cc1cc(N)c2ccccc2[n+]1CCCCCCCCCC[n+]1c(C)cc(N)c2ccccc21 | Solute carrier family 22 member 2 (SLC22A2, Homo sapiens, UniProt O15244) | transporter uptake, inhibitor, fluorescence | – | 88.2 nM
CC(=O)N[C@@H](CC(C)C)C(=O)N[C@@H](CC(C)C)C(=O)N[C@H](C=O)CCCNC(=N)N | Kallikrein-1 (KLK1, Homo sapiens, UniProt P06870) | enzyme activity, inhibitor | – | 3900 nM
COc1ccc(N(Cc2csc(-c3ccc(Br)cc3)n2)C(=O)CCCCCC(=O)NO)cc1 | HDAC7 | enzyme activity, inhibitor | – | > 10000 nM
c1ccc(-c2[nH]ccc2-c2ccnc3ccccc23)nc1 | CSNK1A1 | enzyme activity, inhibitor, ADP detection | – | > 30000 nM
Nc1ncnc2c1ncn2[C@@H]1O[C@H](CSCC[C@H](N)C(=O)O)[C@@H](O)[C@H]1O | Histone-lysine N-methyltransferase SETD2 (SETD2, Homo sapiens, UniProt Q9BYW2) | enzyme activity, inhibitor | – | 2110 nM
Oc1ccn2nc(-c3ccc(F)cc3)c(-c3ccncc3)c2c1 | CSNK1A1 | enzyme activity, inhibitor, ADP detection | – | 840 nM
NC(=O)c1nnn(Cc2cc(Cl)c(C(=O)c3ccc(Cl)cc3)c(Cl)c2)c1N | Cannabinoid receptor 2 (CNR2, Homo sapiens, UniProt P34972) | cAMP, antagonist | – | 3780 nM
c1ccc(-c2n[nH]cc2-c2ccncn2)nc1 | CSNK1A1 | enzyme activity, inhibitor, ADP detection | – | > 30000 nM
O=C(CCCCc1ccc(CO)cc1)C(F)(F)C(F)(F)F | PLA2G6 | enzyme activity, inhibitor | – | 630 nM
CN(CCCCCCNC(=O)CNc1cccc2c1C(=O)N(C1CCC(=O)NC1=O)C2=O)Cc1cn(Cc2ccc(C(=O)NO)cc2)c2ccccc12 (centres unmarked) | HDAC10 | enzyme activity, inhibitor, fluorescence | – | 7 nM
Cc1ccc(S(=O)(=O)NC(=O)c2cc3ccccc3n2Cc2ccc(C3CC3)c3ccccc23)cc1 | SLC22A12 | transporter uptake, inhibitor, radiometric | – | 14000 nM
Oc1ccc2c(-c3ccncc3)c(-c3ccc(F)cc3)nn2c1 | CSNK1A1 | enzyme activity, inhibitor, ADP detection | – | 1600 nM
CC(C)(O)c1coc(S(=O)(=O)NC(=O)c2cc3ccccc3n2Cc2ccc(Br)c3ccccc23)c1 | SLC22A12 | transporter uptake, inhibitor, radiometric | – | 9760 nM
Cn1cc(-c2ccnc3ccccc23)c(-c2ccccn2)n1 | CSNK1A1 | enzyme activity, inhibitor, ADP detection | – | 1500 nM
Cc1ncc(-c2cc3cc(-c4c(C)ccc(O)c4C)cnc3[nH]2)cn1 | Membrane-associated tyrosine- and threonine-specific cdc2-inhibitory kinase (PKMYT1, Homo sapiens, UniProt Q99640) | cell-free assay, TR-FRET | – | 19 nM
Oc1ccccc1-c1n[nH]cc1-c1ccnc2ccccc12 | CSNK1A1 | enzyme activity, inhibitor, ADP detection | – | 3100 nM
O=C(CNc1cccc2c1C(=O)N(C1CCC(=O)NC1=O)C2=O)NCCCCCCN1CCc2c(c3ccccc3n2Cc2ccc(C(=O)NO)cc2)C1 (centres unmarked) | HDAC10 | enzyme activity, inhibitor, fluorescence | – | 22 nM
CCCc1ccn2c(-c3ccncc3)c(-c3ccc(F)cc3)nc2c1 | CSNK1A1 | enzyme activity, inhibitor, ADP detection | – | 970 nM
CN(CCCCCCNC(=O)COc1ccc(C2CCC(=O)NC2=O)cc1)Cc1cn(Cc2ccc(C(=O)NO)cc2)c2ccccc12 (centres unmarked) | HDAC10 | enzyme activity, inhibitor, fluorescence | – | 12 nM
Fc1ccc(-c2nc3cc(C4CC4)ccn3c2-c2ccncc2)cc1 | CSNK1A1 | enzyme activity, inhibitor, ADP detection | – | 910 nM
O=C(O)CCCCCCCC(=O)C(F)(F)F | PLA2G6 | enzyme activity, inhibitor | – | 352000 nM
CC(C)(C)c1ccn2nc(-c3ccc(F)cc3)c(-c3ccncc3)c2c1 | CSNK1A1 | enzyme activity, inhibitor, ADP detection | – | 8700 nM
O=C(NO)c1ccc(Cn2cnc3c(Nc4ccc(Cl)cc4)ncnc32)cc1 | HDAC7 | enzyme activity, inhibitor | – | 48 nM
COc1ccc(N(Cc2csc(-c3ccc(C)cc3)n2)C(=O)CCCCCC(=O)NO)cc1 | HDAC7 | enzyme activity, inhibitor | – | > 10000 nM
O=C(O)CCc1nccc2c3ccccc3n(Cc3ccc(Br)c4ccccc34)c12 | SLC22A12 | transporter uptake, inhibitor, radiometric | – | 13800 nM
O=C(CCCCc1ccc(CO)cc1)C(F)(F)F | PLA2G6 | enzyme activity, inhibitor | – | 1100 nM
CCCS(=O)(=O)NC(=O)c1cc2ccccc2n1Cc1ccc(C2CC2)c2ccccc12 | SLC22A12 | transporter uptake, inhibitor, radiometric | – | 5560 nM
c1ccc(Cn2cc(-c3ccnc4ccccc34)c(-c3ccccn3)n2)cc1 | CSNK1A1 | enzyme activity, inhibitor, ADP detection | – | 5900 nM
CCc1oc2cc(F)c(F)cc2c1C(=O)c1cc(Br)c(O)c(Br)c1 | SLC22A12 | transporter uptake, inhibitor, radiometric | oocytes | 245 nM
